Experiments:
[1] = target: Human immunodeficiency virus type 1 reverse transcriptase (Human immunodeficiency virus 1, UniProt Q72547, L100I); assay: Inhibition of HIV1 wild-type reverse transcriptase L100I mutant using [3H]dTTP by scintillation counting
Outline: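 RNA-dependent DNA polymerase activity of recombinant RT (2–4 nM) on poly(rA)/oligo(dT) 10:1 with [3H]dTTP (1 Ci/mmol). Incubation at 37 °C. Acid-insoluble radioactivity collected on GF/C filters after 5% cold TCA, counted by scintillation.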

[2] = Selectivity index, ratio of CC50 for human MT4 cells to EC50 for HIV1 NL4.3 infected in human MT4 cells; assay type: toxicity, cell-based; conditions: read-out: Ratio CC50/EC50
Outline: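 Ratio CC₅₀/EC₅₀. CC₅₀ is from mock-infected MT-4 cells and EC₅₀ from HIV-1 NL4-3-infected MT-4 cells, both read by MTT at day 5 post-infection.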

[3] = tested on: Human immunodeficiency virus 1; assay: Antiviral activity against HIV1 harboring reverse transcriptase K103N/Y181C double mutant infected in human MT4 cells assessed as inhibition of virus-induced cell death measured after 5 days of infection by MTT method; assay type: functional, organism-based; conditions: Human immunodeficiency virus 1, MT4, 120 h
Outline: (§1)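 MT-4 cells infected with the named NNRTI-resistant HIV-1 RT mutant strain, in the presence of a range of compound concentrations. Viable cells counted at day 5 post-infection by tetrazolium (MTT) colorimetry. […] Mean of 2–3 independent experiments, each in triplicate.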

[4] = tested on: Human immunodeficiency virus 1; assay: Ratio of EC50 for HIV1 harboring reverse transcriptase K103N mutant to EC50 for wild type HIV1 NL4.3; assay type: functional
Outline: (§2)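 Fold change is the EC50 against the named mutant strain divided by the EC50 against wild-type HIV-1 NL4-3. […] Means of 2–3 independent experiments in triplicate.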

[5] = Cytotoxicity against human MT4 cells assessed as cell viability by MTT assay; assay type: cell-based
Outline: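 Mock-infected MT-4 cells exposed to a range of compound concentrations. Viable cells measured by MTT colorimetry at day 5. CC₅₀ = concentration causing 50% death of non-infected cells. Means of two to three independent experiments, each in triplicate.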

[6] = tested on: Human immunodeficiency virus 1; assay: Ratio of EC50 for HIV1 harboring reverse transcriptase […] mutant to EC50 for wild type HIV1 NL4.3; assay type: functional; outline: as §2
[7] = target: T1, Human immunodeficiency virus type 1 reverse transcriptase (Human immunodeficiency virus 1, UniProt Q72547); assay: Inhibition of HIV1 wild-type reverse transcriptase Y181I/Y181C mutant using [3H]dTTP by scintillation counting
[8] = target: Human immunodeficiency virus type 1 reverse transcriptase (Human immunodeficiency virus 1, UniProt Q72547, K103N); assay: Inhibition of HIV1 wild-type reverse transcriptase K103N mutant using [3H]dTTP by scintillation counting
[9] = tested on: Human immunodeficiency virus 1; assay: Ratio of EC50 for HIV1 harboring reverse transcriptase Y181C mutant to EC50 for wild type HIV1 NL4.3; assay type: functional; outline: as §2
[10] = tested on: Human immunodeficiency virus 1; assay: Ratio of EC50 for HIV1 harboring reverse transcriptase K103N/Y181C double mutant to EC50 for wild type HIV1 NL4.3; assay type: functional; outline: as §2
[11] = target: T1, Human immunodeficiency virus type 1 reverse transcriptase; assay: Inhibition of HIV1 wild-type reverse transcriptase using [3H]dTTP by scintillation counting
[12] = tested on: Human immunodeficiency virus 1; assay: Antiviral activity against HIV1 3B infected in human CEM cells assessed as protection of cells monitored by giant cell formation by microscopy; assay type: functional, organism-based; conditions: Human immunodeficiency virus 1, 3B, CCRF-CEM
Outline: (§3)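 Human CEM cultures (~3 × 10⁵ cells/mL) infected with ~100 CCID₅₀ per mL of HIV-1 IIIB or HIV-2 ROD, seeded with serial compound dilutions. Incubated 4 days at 37 °C; syncytium (giant cell) formation scored by microscopy. EC₅₀ = concentration protecting cells from viral cytopathicity by 50%. Means of two to three independent experiments, each in triplicate.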

[13] = tested on: Human immunodeficiency virus 1; assay: Antiviral activity against HIV1 NL4.3 infected in human MT4 cells assessed as inhibition of virus-induced cell death measured after 5 days of infection by MTT method; assay type: functional, organism-based; conditions: Human immunodeficiency virus 1, NL4.3, MT4, 120 h
Outline: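 Lymphoid MT-4 cells (NIH AIDS Reagent Program) infected with HIV-1 NL4-3 in the presence of varying compound concentrations. On day 5 post-infection, viable cells were counted by MTT tetrazolium colorimetry. EC₅₀ = concentration inhibiting virus-induced cell death by 50%. Means of two to three independent experiments, each in triplicate.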

[14] = tested on: Human immunodeficiency virus 2; assay: Antiviral activity against HIV-2 ROD infected in human CEM cells assessed as protection of cells monitored by giant cell formation by microscopy; assay type: functional, organism-based; conditions: Human immunodeficiency virus 2, ISOLATE ROD, CCRF-CEM; outline: as §3
[15] = tested on: Human immunodeficiency virus 1; assay: Antiviral activity against HIV1 harboring reverse transcriptase K103N mutant infected in human MT4 cells assessed as inhibition of virus-induced cell death measured after 5 days of infection by MTT method; assay type: functional, organism-based; conditions: Human immunodeficiency virus 1, MT4, 120 h; outline: as §1
[16] = tested on: Human immunodeficiency virus 1; assay: Antiviral activity against HIV1 harboring reverse transcriptase Y181C mutant infected in human MT4 cells assessed as inhibition of virus-induced cell death measured after 5 days of infection by MTT method; assay type: functional, organism-based; conditions: Human immunodeficiency virus 1, MT4, 120 h; outline: as §1
[17] = tested on: Human immunodeficiency virus 1; assay: Antiviral activity against HIV1 harboring reverse transcriptase […] mutant infected in human MT4 cells assessed as inhibition of virus-induced cell death measured after 5 days of infection by MTT method; assay type: functional, organism-based; conditions: Human immunodeficiency virus 1, MT4, 120 h; outline: as §1
[18] = target: Human immunodeficiency virus type 1 reverse transcriptase (Human immunodeficiency virus 1, UniProt Q72547, V106A); assay: Inhibition of HIV1 wild-type reverse transcriptase V106A mutant using [3H]dTTP by scintillation counting
[19] = tested on: Human immunodeficiency virus 1; assay: Antiviral activity against HIV1 harboring reverse transcriptase Y188L mutant infected in human MT4 cells assessed as inhibition of virus-induced cell death measured after 5 days of infection by MTT method; assay type: functional, organism-based; conditions: Human immunodeficiency virus 1, MT4, 120 h; outline: as §1
[20] = tested on: Human immunodeficiency virus 1; assay: Ratio of EC50 for HIV1 harboring reverse transcriptase Y188L mutant to EC50 for wild type HIV1 NL4.3; assay type: functional; outline: as §2
[21] = tested on: Human immunodeficiency virus 1; assay: Ratio of efavirenz EC50 to compound EC50 for HIV1 harboring reverse transcriptase L100I mutant infected in human MT4 cells; assay type: functional
[22] = tested on: Human immunodeficiency virus 1; assay: Ratio of efavirenz EC50 to compound EC50 for HIV1 harboring reverse transcriptase Y188L mutant infected in human MT4 cells; assay type: functional

SMILES | IC50 [1] [nM] | selectivity ratio [2] | EC50 [3] [nM] | Ratio EC50 [4] | CC50 [5] [nM] | Ratio EC50 [6] | IC50 [7] [nM] | IC50 [8] [nM] | Ratio EC50 [9] | Ratio EC50 [10] | IC50 [11] [nM] | EC50 [12] [nM] | EC50 [13] [nM] | EC50 [14] [nM] | EC50 [15] [nM] | EC50 [16] [nM] | EC50 [17] [nM] | IC50 [18] [nM] | EC50 [19] [nM] | Ratio EC50 [20] | other results
Cc1cc(C)cc(S(=O)(=O)c2c(C(=O)NC(C)c3ccccc3)[nH]c3ccc(Cl)cc23)c1 (racemic) | 70 | > 206000 | 3270 | 55 | > 53500 | 43 | 8230 | 540 | 1200 | 5445 | 40 | 16 | 0.6 | > 10000 | 33 | 720 | 26 | 50 |  |  | 
Cc1cc(C)cc(S(=O)(=O)c2c(C(=O)N[C@H](C)c3ccccc3)[nH]c3ccc(Cl)cc23)c1 | 50 |  | 1670 | 2 |  |  | 2530 | 90 | 41 | 795 | 39 |  | 2.1 |  | 4.3 | 86 |  | 65 | 193 | 92 | 
Cc1cc(C)cc(S(=O)(=O)c2c(C(=O)NCc3ccccc3F)[nH]c3ccc(Cl)cc23)c1 | 70 | > 78100 | 2140 | 11.5 | > 53100 | 7.9 | > 20000 | 100 | 324 | 3153 | 180 | 3.6 | 0.68 | > 2000 | 7.8 | 220 | 5.4 |  |  |  | Ratio EC50 [21]: 10
Cc1cc(C)cc(S(=O)(=O)c2c(C(=O)NCCc3ccc(Cl)cc3)[nH]c3ccc(Cl)cc23)c1 | 960 | 602 | 32400 | >=37 | 32400 | 3.5 | > 20000 | 60 | 36 | 602 | 89 | 68 | 53.8 | > 10000 | ≥ 2000 | 1700 | 190 |  |  |  | 
Cc1cc(C)cc(S(=O)(=O)c2c(C(=O)NCCc3cccc(Cl)c3)[nH]c3ccc(Cl)cc23)c1 | 10 | 7270 | 29100 | 45 | 29100 | 7.8 | > 20000 | 5940 | 218 | 7274 | 83 | 11 | 4 | > 10000 | 180 | 870 | 31 |  |  |  | 
Cc1cc(C)cc(S(=O)(=O)c2c(C(=O)NCc3ccccc3[N+](=O)[O-])[nH]c3ccc(Cl)cc23)c1 |  | > 62800 | 1870 | 7.5 | > 50200 |  | > 20000 | 23 | 20 | 2335 | 23 |  | 0.8 |  | 6 | 16 |  |  | 281 | 351 | Ratio EC50 [22]: 2.7
